Measured values: the RNAGym collection of RNA variant scans (doi:10.1126/science.aae0568)
Variants at the floor of the assay were thinned out.

B1: tRNA (parent)
chain: GUUCCGUUGGCGUAAUGGUAACGCGUCUCCCUCCUAAGGAGAAGACUGCGGGUUCGAGUCCCGUACGGAACG

Variants of: B1
Assay: yeast fitness relative to wild type (ratio to wild type); higher = fitter; tRNA-Arg(CCU), competitive growth, 37 C, YPD
Outline: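 Amplicons of the tRNA-Arg(CCU) gene were sequenced, 100-nucleotide paired-end, from the start population and from each end population of a pooled yeast competition. The competition, in six parallel replicates, lasted 24 hours in YPD at 37°C. Fitness relative to wild type was calculated from changes in genotype frequencies. Genotypes had to have ≥ 100 starting reads, and estimates < 0.5 were set to 0.5.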

Point of comparison: GUUCUGUUGGCGGAAUGGUAACGCGUCUCCCUCCUAAGGAGAAGACUGCGGGUUCGAGUCCCGUACGGAACG [C5U U13G], yeast fitness 1.02. Against it:
- GUUCUGUUGGCGUAAUGGUAACGCGUCUCCCUCCUAUGGAGAAGACUGCGGGUUCGAGUCCCGUGCGGAACG [C5U A37U A65G] — lower, 0.57
- GUUCCGUAGGCGUAAUGGUAACGCGACUACCUCCUAAGGAGAAGACUGCGGGUUCGAGUCCCGUCCGGAACG [U8A U26A C29A A65C] — lower, 0.761
- GUUUCGUUGGCGUAAUGGUAACGCGUCUCCCACCUAAGGAGAAGACUGCGGGUUCGCGUCCCGUACGGAACG [C4U U32A A57C] — lower, ≤ 0.5
- GUUCCGUUGGCGUAUUGGUAACCCGUCUCCCUCCUAAGGAAAAGACUGAGGGUUCGAGUCCCGUACGGAACG [A15U G23C G41A C49A] — lower, ≤ 0.5
- GUUCCGUUGGCGUUAUGGUAACGCGUCUCCCUCCUAUGGAGAAGACUGCGGGUUCGAGUCGUGUACGGAACG [A14U A37U C61G C62U] — lower, ≤ 0.5
- GUUCCGUUGGAGUAAUGGUAACGCGUCUCGUCCCUAAGGAGGAGACUGCGGAUUCGAGUCCCGUACGGAACG [C11A C30G C31U U32C A42G G52A] — lower, ≤ 0.5
- GUUCCGUUGGCGUGAUGGUAACGCGUCUCCCUCCUAAGGAGAAGACUGGGGGUUCGAGUCCCGUACGGAACG [A14G C49G] — lower, 0.815
- GUUCCGUUGGCGUAAUGGUAACACGUCUGGCUCCUAAGGAGAAGACUGAGGGUUCCAGUCUCGUACGGAACG [G23A C29G C30G C49A G56C C61U] — lower, 0.702
- GUUCCGUUGGCGUAGUGGUAACGCGUGUCCCUCCUAAGGAGAGGACUGCGGGUUCGAGACCCGUACGGAACG [A15G C27G A43G U59A] — lower, ≤ 0.5
- GAUCCGUUGGGGUAAUGGUAACGCGUCUCCCUCUUAAGGAGUAGACUGCGGGUUCGAGUCCCGUACGAAACG [U2A C11G C34U A42U G68A] — lower, ≤ 0.5
- GGUCCGUUGGCGUACUGGUAACGCGUCUCCCUCCUAGGGAGAUGACUGCGGGUUCGAGUCCCGUACGGAACG [U2G A15C A37G A43U] — lower, ≤ 0.5
- GUUCCGUUGGCGUCAUGGUUACGCGUCUCCUUCCUAACGAGAAGACUGCGGGUUCGAGUCCCGUACGGAACG [A14C A20U C31U G38C] — lower, ≤ 0.5
- GUUCCGUUGGCGUAAUGGUAACGCGUCUCCCUCCUACGGAGAAGACUGCGGGUUCGAGUCCCGGACGGAACG [A37C U64G] — lower, 0.684
- GUUCCGUUGGCGUAAUGGUAACGCGUCUCCUUCCUAAGGAAAAGACUGCGGGUUCGAGUCCCGUACGGAACG [C31U G41A] — lower, 0.959
- GUUCCGUUAGCGUAAUGGUAACGCGUCUCCCACCUAAGGAGAAGACUCCGGGUUCGAGUCCCGUACGGAACG [G9A U32A G48C] — lower, 0.531
- GUUCCGUUGGCGUGAUGGUAACGCCUCUCCCUCCUAAGGAGAAGACUGCGGGUUCGAGUCCCGUACGGAACG [A14G G25C] — lower, 0.976
- GUUCCGUUGGCGUAAAGGUAACGCAUCACCCUCCUAAGGAGAAGACUGCGGGUUCGAGUCCCGUACGGAACG [U16A G25A U28A] — lower, ≤ 0.5
- GUUCCGUUGGCGAAAUGGUACCGCGUCUCCCUCCUAAGGAGAAGACUGCGGGUGCGAGUCCCGUACGGAACG [U13A A21C U54G] — lower, 0.557
- GUUCCGUUGGCGUAAUGGUAACGCGUCUCCCUCAUAAGGAGAAGACAGCGGGUUCGAGUCGCGUACGGAACG [C34A U47A C61G] — lower, ≤ 0.5
- GUUCCGUUGGCGUUCUGGUAACGCGUCUCCGUCCUAAGGAGAAGACUGCAGGUUCGAGUCCCGUACGGAACG [A14U A15C C31G G50A] — lower, 0.665
- GUUCCGUCGACGUAAUGGUAACGCGUCUCCCUCCUAAGGGGAAGACUGCGGGUUCGAGUCCCGUACAGAACG [U8C G10A A40G G67A] — lower, 0.593
- GUUCCGUUGGCGUAAUGGUAACGGGUCUCCCUCCUAAGGAGAAGACUGCGGGUUCGAGUUCCGUACGGAACG [C24G C60U] — lower, 0.61
- GUUCCGUUGACGUAAUAGUAACGCGUCUCCGUCCUAAGGAGAAGACUGCGGGUUCGAGUCCCGUACGGAACG [G10A G17A C31G] — lower, ≤ 0.5
- GUUCCGUUGGCGUAAAGGUAACGCGUCUCCCUCCUAAGGAGAAGACUGCGGGUUCGAGUCGCGUGCGGAACG [U16A C61G A65G] — lower, ≤ 0.5
- GUUCCGUUGGCGUAAUGGUAACGCAUCUCCAUCCUAAGGAGAAGACUGCGCGUUGGUGUCCCGUAUGGAACG [G25A C31A G51C C55G A57U C66U] — lower, ≤ 0.5
- GUUCCGGUGGCGUAAUGGCAACGCGUCUCCCUCCUAAGGAGAAGACUGCGGGUUCGAGUCCCGCACGGAACG [U7G U19C U64C] — lower, 0.954
- GUUCCGUUGGCGUAUUGGUAACGGGUCUCCCUCUUAAGGAGAAGACUGCGGGCUGGAGUCCAGUACGGAACG [A15U C24G C34U U53C C55G C62A] — lower, ≤ 0.5
- GUACCGUUGGCGUAAUGGUAACGCGUCUCCCUCCAAAGGAGAAGACUGCGGGUUCGAGUGCCGUACGGAACG [U3A U35A C60G] — lower, 0.593
- GUUGCGUUGGCGUAAUGGUAACGCGUUUCCCUCCUAAGGAGAAGACUGCGGGUUCGAAUCCCGUACGGAACG [C4G C27U G58A] — lower, 0.61
- GUUCUGUUGGCGUUAUGGUAACGCGUGUCCCUCCUAAGGAGAAGACUGCGGGUUCGAGUCCCGUACGGAACG [C5U A14U C27G] — lower, ≤ 0.5
- GAUCCGUUGGCGUAAUGGUAACACGUCUGCCUCCUAAGGAGAAGACUGCGGGUUCGACUUCCGUAGGGAACG [U2A G23A C29G G58C C60U C66G] — lower, ≤ 0.5
- GUUCCGUUGGCGAAAUGGUAACGCGUCUUCCUCCUAAGGCGAAGACUGCGGGUUCGAGUCCCGUACGGUACG [U13A C29U A40C A69U] — lower, ≤ 0.5
- GUUCCGUUGGCGUAAUGGUAACGCGUCUUCCUCCUCAGGAGAAGACUGCGGGUUCGUGUCCCGUACGGAACG [C29U A36C A57U] — lower, ≤ 0.5
- GUUCCGUUGGCGUAAUGGUAGCGCGUCUCCCUCCUAAGGAGAGGACUGCGGGUUCGAGUCCCGUACGGAACG [A21G A43G] — higher, 1.04
- GUUACGUUGGCGUGAUGGUAACGCGUCUCCCUCCUAAGGAGAAGACUGAGGGUUCGAGUCCCGUACGGAACG [C4A A14G C49A] — lower, ≤ 0.5
- GUUCCGUUGGCAUAAUGGUAACGCGUCUCCCUCCAAAGGAGAAGACUGCGCGUUCGAGUCCCGUACGGAACG [G12A U35A G51C] — lower, ≤ 0.5
